According to paper PMC3712287 (Journal of neuroimmunology, 2010):
“Also recorded” adds a separate entry of the source. Where two headings read alike, the source gives them in different places.

Key:
[1] = test system: FcεRI expression by LAD2 mast cells; assay: FcεRI surface expression by flow cytometry, LAD2 mast cells; format: cell-based, human; details: for Effect of antagonist on SP-mediated downregulation of FcεRI: LAD2, antagonist 0.1 μM 30 min pretreatment
LAD2 mast cells [2] = assay: Degranulation assay; format: cell-based, human
LAD2 mast cells [3] = details: ref Kulka et al., 2008; cited from earlier work
[4] = test system: FcεRI α, β and γ subunit mRNA in LAD2 mast cells; assay: Quantitative real-time PCR of FcεRI α, β and γ subunit mRNA; format: cell-based, human; details: LAD2, 1 μg/ml SP, after at least 8 h of incubation, vs untreated control, n=3
In short: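 LAD2 cells received 1 μg/ml SP or PBS for varying times. Total RNA was column-isolated, and 5 μg was reverse-transcribed with random hexamers. Real-time PCR used 50 ng cDNA per reaction, run in triplicate for 40 cycles. Subunit mRNA was normalized to GAPDH and expressed as percent of PBS-treated cells at each time point. n=3.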

[5] = test system: CysLT production by LAD2 mast cells; assay: ELISA for CysLT production; format: cell-based, human; details: for Effect of SP on CysLT production: LAD2, SP 10 μg/ml, anti-IgE 3 h
[6] = test system: IgE binding by LAD2 mast cells; assay: Cell surface IgE binding by flow cytometry; format: cell-based, human; details: SP 24 h, sensitized with IgE 1-100 ng/ml 30 min, anti-IgE FITC, n=5
In short: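 LAD2 human mast cells (StemPro-34 SFM, 10 ng/ml SCF) were incubated 24 h with SP, then sensitized for 30 min with IgE at 1-100 ng/ml. Bound IgE was stained with anti-IgE-FITC (5 μg/ml) for 30 min on ice and read by flow cytometry as MFI.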

mast cell tryptase = assay: Tryptase activity assay; format: biochemical, human; details: supernatants of SP-activated LAD2, BAPNA substrate, n=3
In short: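 Washed LAD2 cells were left untreated or activated with SP (1 μg/ml) for 3 h. Cell-free supernatants were exposed to SBTI for 30 min, then mixed with 0.8 mM BAPNA solution in 0.1 M Tris/1 M glycerol, pH 7.8, and incubated 4 h at 37 °C. Nitroaniline was read at 410 nm. Activity was expressed relative to supernatants from SP-stimulated cells without inhibitor. n=3.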

**Q.** For O=C(O)CN(CCN(CC(=O)O)CC(=O)O)CC(=O)O [EDTA], which “Effect on SP-mediated downregulation of FcεRI” value [1] is on record?
**A.** blocked the SP-mediated downregulation of FcεRI

**Q.** What about the “Effect on SP-induced degranulation” value (LAD2 mast cells [2]) of the same molecule?
**A.** blocked SP-induced degranulation

**Q.** For Pertussis toxin, which “Effect on SP-mediated downregulation of FcεRI” value ([1]; Pertussis toxin pretreatment 2 h, then 1 μg/ml SP 24 h, n=3) is on record?
**A.** selectively blocked SP-mediated downregulation of FcεRI

**Q.** For SP(4–11) [SP(4–11) [D-Pro4 D-Trp7.9]], which “Concentration that blocked the SP-mediated downregulation of FcεRI expression” value ([1]; LAD2, 30 min pretreatment, then 1 μg/ml SP 24 h) is on record?
**A.** 0.1 µM

**Q.** What about the “Effect of antagonist on SP-mediated downregulation of FcεRI” value ([1]; then 1 μg/ml SP 24 h) of the same molecule?
**A.** blocked SP-mediated downregulation of FcεRI expression

**Q.** What about the “Concentration at which SP(4–11) abrogated the SP effect on FcεRI expression” value ([1]; discussion statement) of the same molecule?
**A.** 1 µg/mL

**Q.** Which results are given for spantide I?
**A.** Effect of antagonist on SP-mediated downregulation of FcεRI ([1]; then 1 μg/ml SP 24 h): did not have any effect; Effect on SP-mediated degranulation in mast cells (LAD2 mast cells [3]): fails to inhibit SP-mediated degranulation

**Q.** What does the source list for substance P [SP]?
**A.** Lowest SP concentration leading to clear down-regulation of FcεRI ([1]; LAD2 (discussion statement)): 1 µM; Time within which SP reduced IgE receptors ([1]; LAD2 (discussion statement)): ≤ 30 min; Downregulation of FcεRI expression ([1]; LAD2, 1 μg/ml SP, 24 h): approximately 30%; Reduction of FcεRI expression ([1]; LAD2, 10 μg/ml SP (highest concentration tested), 24 h): ~70%; Reduction in FcεRI protein expression compared to untreated cells ([1]; LAD2, 10 μg/ml SP, 2 h): 50%; IC50 of SP for downregulation of FcεRI surface expression ([1]; LAD2, in the absence of IgE, SP 24 h, flow cytometry, n=3): 5.2 µg/mL; Effect on expression of FcεRI α, β and γ subunit mRNA [4]: significantly inhibited; Effect of SP on CysLT production ([5]; sensitized with 50 ng/ml IgE): significantly inhibited CysLT production; Effect of SP on CysLT production ([5]; sensitized with 100 ng/ml IgE): did not significantly affect CysLT production; Effect of SP pretreatment on IgE/anti-IgE-induced CysLT production ([5]; LAD2, SP 24 h, sensitized with IgE, activated with anti-IgE 3 h, ELISA, n=3): significantly less CysLT; Direct activation of CysLT production ([5]; mast cells, SP alone): does not activate mast cells to produce cysteinyl leukotrienes; IgE binding of SP-treated LAD2 vs untreated controls [6]: bound less IgE; Effect on mast cell viability (human mast cells): no effect on mast cell viability

**Q.** For vasoactive intestinal peptide [VIP], which “Effect on mast cell viability” value (human mast cells) is on record?
**A.** no effect on mast cell viability

B1: soybean trypsin inhibitor (protein, UniProt P01070 25-205, looked up)
Trypsin inhibitor A: DFVLDNEGNPLENGGTYYILSDITAFGGIRAAPTGNERCPLTVVQSRNELDKGIGTIISSPYRIRFIAEGHPLSLKFDSFAVIMLCVGIPTEWSVVEDLPEGPAVKIGENKDAMDGWFRLERVSDDEFNNYKLVFCPQQAEDDKCGDIGISIDHDDGTRRLVVSKNKPLVVQFQKLDKESL
**Q.** For B1, which “Effect on SP-mediated downregulation of FcεRI” value ([1]; LAD2, 100 μg/ml SBTI five minutes prior to 1 or 10 μg/ml SP, 24 h) is on record?
**A.** did not affect SP-mediated downregulation of FcεRI

**Q.** What about the “Effect on SP-induced degranulation” value (LAD2 mast cells [2]; LAD2, pretreatment before activation with SP, β-hexosaminidase release) of the same molecule?
**A.** did not affect LAD2 cell degranulation

**Q.** And the “Effect on activity of tryptase released by SP activation” value (mast cell tryptase)?
**A.** able to block the activity of tryptase; also recorded: completely blocked the proteolytic activity of tryptase
